Rows were chosen to be rich in hits. Some 1.6% of all compounds tested hit in one or more screens of this group.
PG9 Ab binder: small molecules binding HIV-1 gp120 antibody PG9; inhibition, % at 6.7 µM; TR-FRET gp120-PG9 antibody binding; actives 0.43% (n = 360,000); in the data active = inhibition above about 8.5%
VLA-4 inh: inhibition in a human VLA-4 binding assay. P13612. VLA-4 expressing cells, ligand binding flow cytometry. inhibition, % (about 7 µM as worked out from the volumes in the protocol). actives 0.2% (n = 330,000). AID 2557; in the data active = inhibition above about 50%
NR2E3 ag-1: human photoreceptor-specific nuclear receptor agonism | Q9Y5X4 | CHO-S Gal4-NCOR/VP16-NR2E3 two-hybrid, luciferase | inhibition of corepressor binding, % at 3.98 µM | actives 0.35% (n = 360,000);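 active = inhibition above the mean of all tested compounds plus 3 SD, cut at about 70% in these data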;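 also: 0% = DMSO with NR2E3 transfected cells and 100% = cells lacking NR2E3 construct; higher means lower luciferase signal from less NR2E3 corepressor binding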
Target sequence (Q9Y5X4 whole entry, looked up, the tested form may be a part): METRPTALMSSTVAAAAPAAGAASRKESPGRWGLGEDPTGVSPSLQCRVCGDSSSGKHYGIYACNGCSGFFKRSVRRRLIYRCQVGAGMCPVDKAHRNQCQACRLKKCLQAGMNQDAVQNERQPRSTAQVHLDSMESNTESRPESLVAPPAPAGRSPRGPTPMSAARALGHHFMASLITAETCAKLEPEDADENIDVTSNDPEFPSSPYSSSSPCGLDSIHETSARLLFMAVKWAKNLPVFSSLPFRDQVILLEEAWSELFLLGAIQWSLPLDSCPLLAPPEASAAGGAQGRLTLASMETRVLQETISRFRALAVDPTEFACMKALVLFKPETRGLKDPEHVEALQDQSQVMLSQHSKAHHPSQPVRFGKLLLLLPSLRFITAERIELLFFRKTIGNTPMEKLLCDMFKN
NR1D1 modulator: Rev-erb alpha (human) modulation; actives 0.79% (n = 370,000); AID 1259318; P20393; activity, % at 10 µM; Rev-erbα–FITC-DNA binding, fluorescence polarization, 90 min;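 active = activity above about 14%, limit read from the data; passing the limit was not always enough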;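 also: 0% = DMSO wells with 35 nM protein and 100% = DMSO wells with 750 nM protein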
NR2E3 ag-2: agonists of human nuclear receptor NR2E3; GST-NR2E3/biotin-RetCOR TR-FRET, 1536-well; inhibition of corepressor binding, % at 4.78 µM; actives 0.12% (n = 320,000);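 active = percent inhibition above the cutoff of mean plus 3 SD of all tested compounds, set per screening campaign, cut at about 20% in these data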;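 also: 0% = DMSO wells and 100% = biotin wells as full block of FRET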
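Test system: GST-NR2E3 and biotin-RetCOR proteins | Quantity: 1.35 nM GST-tagged NR2E3 final | Medium: Tris pH 7.5 | Also added: 7 nM biotin-RetCOR | Dosing: Compound at 4.8 µM, single dose | Timing: 5 h at 4 °C | Detection: Time-resolved FRET | Read-out basis: Percent inhibition | Benchmarks: Biotin wells as high control, 0.6% DMSO wells as low control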
VLA-4 allo CP: human VLA-4 allosteric modulation in cherry picked compounds; U937 cells, HUTS-21 LIBS mAb binding, flow cytometry; LDV ligand present at threefold Kd; actives 2% (n = 1,300); inhibition, % at 6.7 µM; shares compounds with VLA-4 inh; in the data active = inhibition above about 40%;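 also: 0% = ligand without compound and 100% = no ligand background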
An asterisk follows results filed as active; . = no result given.

SMILES	PG9 Ab binder	VLA-4 inh	NR2E3 ag-1	NR1D1 modulator	NR2E3 ag-2	VLA-4 allo CP
O=C(c1cc(-c2cccs2)nc2ccccc12)N1CCN(c2ccccc2)CC1	0	11	-11	1	4	.
COc1ccc(C(=O)NC(C)c2nnc(SCC(=O)Nc3nc4ccccc4s3)n2C)cc1 (centres undefined)	1	-10	-6	-2	1	4
Cc1cc(C)n(-c2nc(NC(C)C)nc(NC(C)C)n2)n1	-2	57*	81*	-6	2	5
CCNC(=O)COC(=O)c1cc(S(=O)(=O)N2CCCc3ccccc32)ccc1Cl	-2	7	8	-1	5	-3
COc1ccc(C)cc1NC(=O)Cn1c(=O)oc2ccccc21	-2	44	12	-3	0	-20
C#CCSC1=C(C#N)C(c2cccs2)C(C(=O)OCC)=C(C)N1 (centres undefined)	-1	4	-10	6	0	.
N#C[C@@H]1N[C@H](CO)[C@@H]1c1ccccc1	.	.	.	-3	.	.
O=C(NCCC1=CCCCC1)c1ccc2c(c1)N(Cc1ccccc1)C(=O)CS2	-3	8	-21	-6	2	.
CCOC(=O)c1sc(NC(=O)c2ccc(=O)[nH]c2)nc1C	-1	-6	-25	-1	-1	.
COc1ccccc1N1CCN(C(=O)c2ccc3[nH]c(C)c(C)c3c2)CC1	0	50*	-23	-4	4	26
O=C(CSc1nc2ccccc2s1)Nc1ccc(N2CCOCC2)c(Cl)c1	-2	4	-12	0	-1	.
O=C(O)c1ccccc1NC(=O)C(c1ccccc1)c1ccccc1	-2	-2	-2	-7	-1	4
CC(OC(=O)c1ccccc1O)C(=O)Nc1cccc(Cl)c1 (centres undefined)	0	6	-5	-3	3	1
CC(C)Oc1cccc(-c2n[nH]c(=S)n2N=Cc2cccc([N+](=O)[O-])c2)c1	.	.	.	2	.	.
O=C(COC(=O)c1ccc(O)cc1)NCCC1=CCCCC1	0	61*	-16	3	0	5
CCN(CCNC(=O)[C@H]1C=C(OC)C(=O)C[C@H](c2ccccc2)[C@H]1C)C(C)=O	.	.	.	-1	.	.
C=CCSc1nc2ccccc2n1C(=O)/C=C/c1ccc(OC)c(OC)c1	1	12	-13	2	8	.
CCCN1CCN(CCCNC(=O)c2ccc3nc(N4CCC(C)CC4)sc3c2)CC1	2	10	-104	2	5	-2
CC(C)(C)OC(=O)N/N=C/c1ccc(Br)cc1	-2	50*	-104	-1	1	0
COc1cccc(N2CCN(C(=O)c3cccc(NC4=NC5CS(=O)(=O)CC5S4)c3)CC2)c1 (centres undefined)	-1	-40	-24	-1	-1	0
Cc1noc(C)c1CSc1nc2ccccc2[nH]1	1	-5	-12	-2	3	.
O=Cc1cnc(N2CCN(c3ccccc3)CC2)s1	0	52*	24	0	-1	1
COC(=O)C[C@H]1CC[C@@H]2[C@@H](COc3ccc(NS(=O)(=O)c4ccccc4Cl)cc3C(=O)N2C)O1	.	.	.	4	.	.
COc1ccc(C2=Nn3c(nnc3-c3ccc(OC)cc3)SC2)cc1	1	54*	-45	4	0	33
COc1ccc(-c2sc3cc(OC)ccc3c2-c2ccc(OCCN3CCOCC3)cc2)cc1	1	.	-17	4	.	0
SMILES	PG9 Ab binder	VLA-4 inh	NR2E3 ag-1	NR1D1 modulator	NR2E3 ag-2	VLA-4 allo CP
O=C1CCN(CCCc2ccccc2)CCN1[C@H](CO)Cc1ccccc1	-3	54*	4	5	1	0
CCN1CCN(CC(O)COc2ccc(C)c(C)c2)CC1 (centres undefined)	1	92*	-21	5	3	-4
O=C(NCCc1ccccc1)c1ccc2nc(N3CCOCC3)sc2c1	0	-18	-42	-3	2	10
Cc1cc(C)n(-c2nc(N(C)C)nc(N(C)C)n2)n1	-2	15	8	3	-6	.
CCOc1ccccc1CNC(=O)c1ccc2nc(N3CCOCC3)sc2c1	0	2	-17	-8	-1	4
O=C1NC(=S)SC1=Cc1cc(Br)ccc1O	-2	.	23	-3	.	.
COc1cccc(OC)c1NC(=O)Cc1nn(C)c(=O)c2ccccc12	-3	6	7	-8	4	.
Cc1ccc(NC(=O)c2cc(C)n(-c3cccc(C)c3)c2C)cc1	0	14	18	3	-1	.
COc1ccc(CNC(=O)CCCn2c(SCC#N)nc3cc4c(cc3c2=O)OCO4)cc1	0	0	22	-3	2	.
COC(=O)[C@@H]1C[C@@]2(c3ccccc3)c3ccccc3N(S(=O)(=O)c3ccccc3)[C@H]2N1C(=O)CNC1CCCCC1	.	.	.	2	.	.
COC(=O)C[C@@H]1CC[C@H]2[C@@H](COc3ccc(NC(=O)Nc4ccccc4C)cc3C(=O)N2C)O1	.	.	.	4	.	.
C=CCN1[C@H](C#N)[C@@H](c2ccc(Br)cc2)[C@H]1CO	.	.	.	-4	.	.
N#Cc1ccc(Cn2ccc3ccc(-c4ccc5ccn(C(=O)C6CC6)c5c4)cc32)cc1	.	.	.	22	.	.
COc1ccc(C(=O)OCCOc2cccc(Cl)c2)cc1S(=O)(=O)N1CCOCC1	-1	11	-15	4	0	.
COCCNC(=O)c1c(N)[nH]c(C(=O)c2ccc(Br)cc2)c1-c1ccc(Br)cc1	-1	.	.	6	.	.
O=C(C1CC=CCC1)N1CCN(S(=O)(=O)c2ccc(F)cc2)CC1 (centres undefined)	0	.	9	-13	.	.
O=c1[nH]c(SCc2ccc(Cl)cc2)nc2ccsc12	-1	6	.	-6	0	.
CC(=O)N[C@H](Cc1c[nH]c2ccccc12)C(=O)O	-2	50*	-25	-3	0	2
C=CCNC(=O)N1CCN(Cc2nc3ccccc3c(=O)[nH]2)CC1	.	.	.	4	.	.
Cc1ccc2cc(CCNC(=O)C(=O)c3c(C)[nH]c4ccccc34)c(=O)[nH]c2c1	1	10	20	4	4	.
CCOC(=O)c1c(C)[nH]c(C(=O)COC(=O)c2ccco2)c1C	7	4	7	-1	.	6
COC(=O)C1CSC(C)(C)C(=O)N1 (centres undefined)	1	9	15	3	1	.
CC(C)CN1CN2Cc3ccccc3C2CS1(=O)=O (centres undefined)	.	.	.	0	.	.
O=C(c1cc(Cl)cc(Cl)c1)N1CC[C@H]2[C@H](CCCN2Cc2ccc(F)cc2)C1	.	.	.	-3	.	.
